In ChEMBL document CHEMBL4706701, “Synthesis and biological activity of selenopsammaplin A and its analogues as antitumor agents with DOT1L inhibitory activity” (Bioorg Med Chem, 2021):
pIC50: −log10 of the molar value. Active and inactive are the calls of the source. The rule behind the calls is not given here.

What was measured:
SNU-638 = assay: Cytotoxicity against human SNU-638 cells assessed as reduction in cell viability by SRB assay; type: functional, cell-based
Procedure, shortened: (§1)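 Cells seeded in 96-well plates and exposed to compounds for the stated times. Zero-day controls were incubated 30 min. Cells were fixed and stained with 0.4% SRB in 1% acetic acid, and bound dye was dissolved in 10 mM Tris (pH 10.0). A515 was read, and IC50 was calculated by non-linear regression.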

A549 = assay: Cytotoxicity against human A549 cells assessed as reduction in cell viability by SRB assay; type: functional, cell-based; procedure, shortened: as §1
[1] = target: Histone-lysine N-methyltransferase, H3 lysine-79 specific (Homo sapiens) (UniProt Q8TEK3); assay: Inhibition of human N-terminal GST-tagged DOT1L (2 to 416 residues) expressed in Escherichia coli at 200 nM using DOT1L substrate measured after 2 hrs in presence of SAM by ELISA
Sequence of Histone-lysine N-methyltransferase, H3 lysine-79 specific (Homo sapiens) (Q8TEK3 whole entry, looked up, the tested form may be a part): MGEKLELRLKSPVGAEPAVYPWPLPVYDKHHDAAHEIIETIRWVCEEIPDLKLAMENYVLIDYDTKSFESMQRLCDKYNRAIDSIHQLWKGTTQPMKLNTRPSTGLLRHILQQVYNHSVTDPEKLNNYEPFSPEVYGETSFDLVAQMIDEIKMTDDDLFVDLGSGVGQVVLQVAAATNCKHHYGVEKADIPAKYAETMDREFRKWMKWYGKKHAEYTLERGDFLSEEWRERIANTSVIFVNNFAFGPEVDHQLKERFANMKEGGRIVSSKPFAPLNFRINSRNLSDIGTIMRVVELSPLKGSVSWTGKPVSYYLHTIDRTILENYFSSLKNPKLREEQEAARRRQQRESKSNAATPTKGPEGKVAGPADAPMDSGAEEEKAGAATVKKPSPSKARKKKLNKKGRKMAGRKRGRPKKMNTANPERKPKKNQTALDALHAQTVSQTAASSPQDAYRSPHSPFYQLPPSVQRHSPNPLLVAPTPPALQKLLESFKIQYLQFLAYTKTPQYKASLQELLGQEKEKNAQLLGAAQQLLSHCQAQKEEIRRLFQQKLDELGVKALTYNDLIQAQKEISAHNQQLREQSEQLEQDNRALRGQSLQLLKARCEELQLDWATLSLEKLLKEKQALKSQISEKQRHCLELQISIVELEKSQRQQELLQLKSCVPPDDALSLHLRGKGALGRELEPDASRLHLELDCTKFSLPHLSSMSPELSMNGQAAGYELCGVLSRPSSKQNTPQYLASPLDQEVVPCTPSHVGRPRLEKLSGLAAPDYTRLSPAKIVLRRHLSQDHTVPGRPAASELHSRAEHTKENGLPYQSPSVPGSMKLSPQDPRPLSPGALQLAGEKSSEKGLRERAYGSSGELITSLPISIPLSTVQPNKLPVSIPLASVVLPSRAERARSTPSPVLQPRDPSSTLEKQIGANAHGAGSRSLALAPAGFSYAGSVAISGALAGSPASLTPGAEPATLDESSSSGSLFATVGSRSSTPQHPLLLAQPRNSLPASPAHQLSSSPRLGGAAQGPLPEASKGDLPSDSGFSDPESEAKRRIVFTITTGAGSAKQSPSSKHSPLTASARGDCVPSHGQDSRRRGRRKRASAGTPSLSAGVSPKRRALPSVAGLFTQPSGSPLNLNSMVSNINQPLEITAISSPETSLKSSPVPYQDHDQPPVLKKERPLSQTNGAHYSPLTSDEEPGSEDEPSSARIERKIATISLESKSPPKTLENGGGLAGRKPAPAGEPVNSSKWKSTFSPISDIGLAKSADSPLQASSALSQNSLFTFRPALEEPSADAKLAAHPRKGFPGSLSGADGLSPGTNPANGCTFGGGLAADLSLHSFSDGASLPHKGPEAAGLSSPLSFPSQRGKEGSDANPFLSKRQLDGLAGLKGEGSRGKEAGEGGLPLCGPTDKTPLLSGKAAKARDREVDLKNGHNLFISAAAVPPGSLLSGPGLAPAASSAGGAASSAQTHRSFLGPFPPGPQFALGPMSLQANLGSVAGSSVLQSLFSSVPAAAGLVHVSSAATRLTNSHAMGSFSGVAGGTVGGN
Procedure, shortened: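 Cell-free DOT1L enzyme activity assay using 500 ng DOT1L per well. Compound was incubated 2 h before read-out. EPZ-5676 (100 nM) was the positive control. Mean ± SD (n = 3), representative of three separate experiments.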

MDA-MB-231 = assay: Cytotoxicity against human MDA-MB-231 cells assessed as reduction in cell viability by SRB assay; type: functional, cell-based; procedure, shortened: as §1
[2] = target: Histone-lysine N-methyltransferase, H3 lysine-79 specific (Homo sapiens) (UniProt Q8TEK3); assay: Inhibition of DOT1L in human MDA-MB-231 cells assessed as down regulation of H3K79me2 expression at 200 nM by Western blot analysis; type: cell-based
Procedure, shortened: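 MDA-MB-231 lysates were made in 2× SDS sample buffer with vanadate and fluoride. 5-20 μg protein was run on 8–15% SDS-PAGE and blotted to PVDF. Membranes were blocked in 5% BSA, probed for H3K79me2 with total histone H3, and detected by ECL. Mean ± SD (n = 3), representative of three separate experiments.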

HCT-116 = assay: Cytotoxicity against human HCT-116 cells assessed as reduction in cell viability by SRB assay; type: functional, cell-based; procedure, shortened: as §1
SK-HEP1 = assay: Cytotoxicity against human SK-HEP1 cells assessed as reduction in cell viability by SRB assay; type: functional, cell-based; procedure, shortened: as §1
[3] = Toxicity in human MDA-MB-231 cells xenografted BALB/c nu mouse assessed as body weight loss at 5 mg/kg, ip administered thrice per week for 38 days measured once per week during compound dosing; type: organism-based; settings: in vivo, 912 h, time 38 day
Procedure, shortened: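 Female BALB/c-nu mice (5–6 wk) given 1 × 10⁷ luciferase-expressing MDA-MB-231 cells in 50:50 DMEM/Matrigel into the fourth fat pad; randomized after 10 days (six per group). Dosed ip in EtOH/Cremophor/saline (5:5:90) three times weekly for 38 days. Tumor L, W, H measured by caliper, volume = LWH/2; body weight weekly; tumors excised and weighed at termination.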

[4] = Selectivity ratio of IC50 for human MCF-10A cells to IC50 for human A549 cells; type: toxicity; settings: MCF-10A cells versus A549 cells, read-out: Ratio IC50
[5] = Selectivity ratio of IC50 for human MCF-10A cells to IC50 for human HCT-116 cells; type: toxicity; settings: MCF-10A cells versus HCT-116 cells, read-out: Ratio IC50
[6] = Selectivity ratio of IC50 for human MCF-10A cells to IC50 for human SNU-638 cells
Procedure, shortened: (§2)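 Cytotoxicity by SRB assay: cells seeded in 96-well plates and treated with compounds; fixed, stained with 0.4% SRB in 1% acetic acid, dye dissolved in 10 mM Tris (pH 10.0), absorbance read at 515 nm. IC50 by non-linear regression, means of at least three experiments; ratio of MCF10A IC50 to cancer-line IC50.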

[7] = Selectivity ratio of IC50 for human MCF-10A cells to IC50 for human SK-HEP1 cells; procedure, shortened: as §2
[8] = Selectivity ratio of IC50 for human MCF-10A cells to IC50 for human MDA-MB-231 cells; type: toxicity; settings: MCF-10A cells versus MDA-MB-231 cells, read-out: Ratio IC50
MCF-10A = assay: Cytotoxicity against human MCF-10A cells assessed as reduction in cell viability by SRB assay; type: cell-based; procedure, shortened: as §1

SMILES | pIC50 (SNU-638) | pIC50 (A549) | inhibition [1] | pIC50 (MDA-MB-231) | H3K79me2 downregulation (active/not active) [2] | pIC50 (HCT-116) | pIC50 (SK-HEP1) | Activity [3] | selectivity ratio [4] | selectivity ratio [5] | Ratio IC50 [6] | Ratio IC50 [7] | selectivity ratio [8] | pIC50 (MCF-10A)
CCOc1ccc(C/C(=N\O)C(=O)NCC[Se][Se]CCNC(=O)/C(Cc2ccc(OCC)cc2)=N/O)cc1 | 7.52 | 7.30 | Active | 6.70 | Active | 7.15 | 6.74 |  |  |  |  |  |  | 
CC(=O)O[C@H]1C(=O)[C@@]2(C)[C@H]([C@H](OC(=O)c3ccccc3)[C@]3(O)C[C@H](OC(=O)[C@H](O)[C@@H](NC(=O)c4ccccc4)c4ccccc4)C(C)=C1C3(C)C)[C@]1(OC(C)=O)CO[C@@H]1C[C@@H]2O [PACLITAXEL] |  |  |  |  |  |  |  | Toxic |  |  |  |  |  | 
CC(C)(C)c1ccc(C/C(=N\O)C(=O)NCC[Se][Se]CCNC(=O)/C(Cc2ccc(C(C)(C)C)cc2)=N/O)cc1 | 6.55 | 7.00 | Active | 7.00 | Active | 6.89 | 6.72 |  |  |  |  |  |  | 
O=C(NCC[Se][Se]CCNC(=O)/C(Cc1ccc(OCc2ccccc2)cc1)=N/O)/C(Cc1ccc(OCc2ccccc2)cc1)=N/O | 6.39 | 6.85 | Active | 6.85 | Active | 7.00 | 6.55 |  |  |  |  |  |  | 
O=C(NCC[Se][Se]CCNC(=O)/C(Cc1ccc(Br)cc1)=N/O)/C(Cc1ccc(Br)cc1)=N/O | 6.82 | 6.51 |  | 6.41 | Active | 6.77 | 6.51 |  |  |  |  |  |  | 
O=C(NCC[Se][Se]CCNC(=O)/C(Cc1ccc(O)c(F)c1)=N/O)/C(Cc1ccc(O)c(F)c1)=N/O | 7.70 | 7.70 | Active | 6.72 | Active | 8.00 | 6.89 |  |  |  |  |  |  | 
O=C(NCC[Se][Se]CCNC(=O)/C(Cc1ccc(O)c(Cl)c1)=N/O)/C(Cc1ccc(O)c(Cl)c1)=N/O | 8.00 | 7.70 | Active | 6.77 | Active | 8.00 | 6.96 |  |  |  |  |  |  | 
O=C(NCC[Se][Se]CCNC(=O)/C(Cc1ccc(O)c(Br)c1)=N/O)/C(Cc1ccc(O)c(Br)c1)=N/O | 7.70 | 7.52 | Active | 6.80 | Active | 8.00 | 6.68 |  | > 100 | > 100 | >100 | 77 | > 100 | 4.79
